target: T1, Retinoic acid receptor RXR-beta (Homo sapiens, UniProt P28702); assay: Transactivation of RXRbeta in CV1 cells by cotransfection assay; assay type: functional, cell-based, CV-1; details: cv-1
T1 sequence (P28702 whole entry): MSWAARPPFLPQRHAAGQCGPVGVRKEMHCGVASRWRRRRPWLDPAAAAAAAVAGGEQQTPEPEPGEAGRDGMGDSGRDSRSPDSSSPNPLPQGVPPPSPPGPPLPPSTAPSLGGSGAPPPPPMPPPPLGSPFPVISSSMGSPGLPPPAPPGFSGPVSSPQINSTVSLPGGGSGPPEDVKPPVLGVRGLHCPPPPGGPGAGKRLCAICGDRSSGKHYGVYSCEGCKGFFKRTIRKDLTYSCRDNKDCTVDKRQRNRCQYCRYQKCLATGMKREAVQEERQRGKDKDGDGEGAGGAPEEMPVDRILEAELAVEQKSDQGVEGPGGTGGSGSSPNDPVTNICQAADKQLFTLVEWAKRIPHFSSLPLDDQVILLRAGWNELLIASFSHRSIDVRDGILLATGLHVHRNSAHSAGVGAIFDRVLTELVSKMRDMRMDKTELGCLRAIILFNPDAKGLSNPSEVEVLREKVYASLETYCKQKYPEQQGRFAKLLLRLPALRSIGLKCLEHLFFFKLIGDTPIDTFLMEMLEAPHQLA
Method in brief: (§1)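 EC50 taken from a full dose–response curve. Retinoid activity was normalized to the response to ATRA (all-trans retinoic acid). Potency (EC50) is the retinoid concentration that gives 50% of the maximal observed response.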

Row | SMILES | EC50
1 | CC(C)=CCN(C/C=C/C(C)=C/C(=O)O)c1cc(C(C)(C)C)cc2c1CCC2(C)C | Not Active
2 | CC(/C=C/C(=O)N(Cc1ccccc1)c1cc(C(C)(C)C)cc(C(C)(C)C)c1)=C\C(=O)O | Not Active
3 | CCCCCCCCN(C/C=C/C(C)=C/C(=O)O)c1cc(C(C)(C)C)cc(C(C)(C)C)c1 | Not Active
4 | CC(/C=C/CNc1cc(C(C)(C)C)cc(C(C)(C)C)c1)=C\C(=O)O | Not Active
5 | CC(/C=C/CN(Cc1ccccc1)c1cc(C(C)(C)C)cc(C(C)(C)C)c1)=C\C(=O)O | Not Active
6 | CC(/C=C/C(=O)Nc1cc(C(C)(C)C)cc(C(C)(C)C)c1)=C\C(=O)O | Not Active

same assay, conditions: read-out: EC50

Row | SMILES | EC50
7 | CCCCN(C/C=C/C(C)=C/C(=O)O)c1cc(C(C)(C)C)cc2c1CCC2(C)C | 52 nM
8 | CCCN(C/C=C/C(C)=C/C(=O)O)c1cc2c(cc1OC)C(C)(C)CCC2(C)C | 169 nM
9 | CCCN(C/C=C/C(C)=C/C(=O)O)c1cc2c(cc1C)C(C)(C)CCC2(C)C | 212 nM
10 | CCCN(C/C=C/C(C)=C/C(=O)O)c1ccc2c(c1)C(C)(C)CCC2(C)C | 206 nM

target: T2, Retinoic acid receptor RXR-alpha (Homo sapiens, UniProt P19793); assay: Binding affinity to RXRalpha; details: not given
T2 sequence (P19793 whole entry): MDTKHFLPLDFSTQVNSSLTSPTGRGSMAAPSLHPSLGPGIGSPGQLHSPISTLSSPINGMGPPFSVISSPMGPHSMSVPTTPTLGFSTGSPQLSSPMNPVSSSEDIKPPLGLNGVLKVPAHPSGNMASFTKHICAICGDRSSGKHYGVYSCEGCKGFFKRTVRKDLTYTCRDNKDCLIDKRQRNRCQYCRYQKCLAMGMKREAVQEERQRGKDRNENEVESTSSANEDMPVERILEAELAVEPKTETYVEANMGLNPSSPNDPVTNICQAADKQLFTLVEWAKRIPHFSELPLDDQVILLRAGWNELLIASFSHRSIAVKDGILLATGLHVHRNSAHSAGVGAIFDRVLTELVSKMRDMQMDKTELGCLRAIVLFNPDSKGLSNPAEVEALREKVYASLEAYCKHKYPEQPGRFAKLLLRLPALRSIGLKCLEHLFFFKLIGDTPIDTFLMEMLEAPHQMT

Row | SMILES | Ki
11 | CC(/C=C/C(=O)N(Cc1ccccc1)c1cc(C(C)(C)C)cc(C(C)(C)C)c1)=C\C(=O)O | Not Active
12 | CC(/C=C/C(=O)Nc1cc(C(C)(C)C)cc(C(C)(C)C)c1)=C\C(=O)O | Not Active

same assay, conditions: read-out: Ki

Row | SMILES | Ki
13 | CCCN(C/C=C/C(C)=C/C(=O)O)c1cc2c(cc1OC)C(C)(C)CCC2(C)C | 257 nM
14 | CC(C)=CCN(C/C=C/C(C)=C/C(=O)O)c1cc(C(C)(C)C)cc2c1CCC2(C)C | 254 nM
15 | CCCCCCCCN(C/C=C/C(C)=C/C(=O)O)c1cc(C(C)(C)C)cc(C(C)(C)C)c1 | 122 nM
16 | CC(/C=C/CNc1cc(C(C)(C)C)cc(C(C)(C)C)c1)=C\C(=O)O | 529 nM

The next lines start with the values.

Row | Ki | SMILES
17 | 21 nM | CCCCN(C/C=C/C(C)=C/C(=O)O)c1cc(C(C)(C)C)cc2c1CCC2(C)C
18 | 18 nM | CCCN(C/C=C/C(C)=C/C(=O)O)c1cc2c(cc1C)C(C)(C)CCC2(C)C
19 | 47 nM | CCCN(C/C=C/C(C)=C/C(=O)O)c1ccc2c(c1)C(C)(C)CCC2(C)C
20 | 121 nM | CC(/C=C/CN(Cc1ccccc1)c1cc(C(C)(C)C)cc(C(C)(C)C)c1)=C\C(=O)O

target: T2, Retinoic acid receptor RXR-alpha; assay: Transactivation of RXRalpha in CV1 cells by cotransfection assay; assay type: functional, cell-based, CV-1; details: cv-1; method in brief: as §1

Row | SMILES | EC50
21 | CC(C)=CCN(C/C=C/C(C)=C/C(=O)O)c1cc(C(C)(C)C)cc2c1CCC2(C)C | Not Active
22 | CC(/C=C/C(=O)N(Cc1ccccc1)c1cc(C(C)(C)C)cc(C(C)(C)C)c1)=C\C(=O)O | Not Active
23 | CCCCCCCCN(C/C=C/C(C)=C/C(=O)O)c1cc(C(C)(C)C)cc(C(C)(C)C)c1 | Not Active
24 | CC(/C=C/CNc1cc(C(C)(C)C)cc(C(C)(C)C)c1)=C\C(=O)O | Not Active
25 | CC(/C=C/CN(Cc1ccccc1)c1cc(C(C)(C)C)cc(C(C)(C)C)c1)=C\C(=O)O | Not Active
26 | CC(/C=C/C(=O)Nc1cc(C(C)(C)C)cc(C(C)(C)C)c1)=C\C(=O)O | Not Active

same assay, conditions: read-out: EC50

Row | SMILES | EC50
27 | CCCCN(C/C=C/C(C)=C/C(=O)O)c1cc(C(C)(C)C)cc2c1CCC2(C)C | 53 nM
28 | CCCN(C/C=C/C(C)=C/C(=O)O)c1cc2c(cc1OC)C(C)(C)CCC2(C)C | 400 nM
29 | CCCN(C/C=C/C(C)=C/C(=O)O)c1cc2c(cc1C)C(C)(C)CCC2(C)C | 231 nM
30 | CCCN(C/C=C/C(C)=C/C(=O)O)c1ccc2c(c1)C(C)(C)CCC2(C)C | 152 nM

target: T3, Retinoic acid receptor RXR-gamma (Homo sapiens, UniProt P48443); assay: Binding affinity to RXRgamma; details: not given
T3 sequence (P48443 whole entry): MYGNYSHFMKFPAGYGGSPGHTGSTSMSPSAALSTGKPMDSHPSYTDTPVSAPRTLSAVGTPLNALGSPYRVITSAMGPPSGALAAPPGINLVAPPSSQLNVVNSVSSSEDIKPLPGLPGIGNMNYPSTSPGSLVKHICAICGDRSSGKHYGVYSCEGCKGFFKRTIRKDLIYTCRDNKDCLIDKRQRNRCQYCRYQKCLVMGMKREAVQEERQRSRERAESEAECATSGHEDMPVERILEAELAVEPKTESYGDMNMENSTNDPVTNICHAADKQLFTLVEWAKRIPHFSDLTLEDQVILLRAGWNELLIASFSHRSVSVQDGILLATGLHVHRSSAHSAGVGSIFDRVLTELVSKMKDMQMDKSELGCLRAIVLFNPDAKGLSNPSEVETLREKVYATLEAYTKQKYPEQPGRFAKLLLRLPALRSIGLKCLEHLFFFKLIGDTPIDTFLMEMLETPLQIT

Row | SMILES | Ki
31 | CC(/C=C/C(=O)N(Cc1ccccc1)c1cc(C(C)(C)C)cc(C(C)(C)C)c1)=C\C(=O)O | Not Active
32 | CC(/C=C/CNc1cc(C(C)(C)C)cc(C(C)(C)C)c1)=C\C(=O)O | Not Active
33 | CC(/C=C/C(=O)Nc1cc(C(C)(C)C)cc(C(C)(C)C)c1)=C\C(=O)O | Not Active

same assay, conditions: read-out: Ki

Row | SMILES | Ki
34 | CCCN(C/C=C/C(C)=C/C(=O)O)c1cc2c(cc1OC)C(C)(C)CCC2(C)C | 576 nM
35 | CC(C)=CCN(C/C=C/C(C)=C/C(=O)O)c1cc(C(C)(C)C)cc2c1CCC2(C)C | 309 nM
36 | CCCCCCCCN(C/C=C/C(C)=C/C(=O)O)c1cc(C(C)(C)C)cc(C(C)(C)C)c1 | 221 nM

The remaining lines, values ahead:

Row | Ki | SMILES
37 | 31 nM | CCCCN(C/C=C/C(C)=C/C(=O)O)c1cc(C(C)(C)C)cc2c1CCC2(C)C
38 | 211 nM | CCCN(C/C=C/C(C)=C/C(=O)O)c1cc2c(cc1C)C(C)(C)CCC2(C)C
39 | 110 nM | CCCN(C/C=C/C(C)=C/C(=O)O)c1ccc2c(c1)C(C)(C)CCC2(C)C
40 | 207 nM | CC(/C=C/CN(Cc1ccccc1)c1cc(C(C)(C)C)cc(C(C)(C)C)c1)=C\C(=O)O

target: T1, Retinoic acid receptor RXR-beta; assay: Binding affinity to RXRbeta; details: not given

Row | SMILES | Ki
41 | CC(/C=C/C(=O)N(Cc1ccccc1)c1cc(C(C)(C)C)cc(C(C)(C)C)c1)=C\C(=O)O | Not Active
42 | CC(/C=C/CNc1cc(C(C)(C)C)cc(C(C)(C)C)c1)=C\C(=O)O | Not Active
43 | CC(/C=C/C(=O)Nc1cc(C(C)(C)C)cc(C(C)(C)C)c1)=C\C(=O)O | Not Active

same assay, conditions: read-out: Ki

Row | SMILES | Ki
44 | CCCN(C/C=C/C(C)=C/C(=O)O)c1cc2c(cc1OC)C(C)(C)CCC2(C)C | 721 nM
45 | CC(C)=CCN(C/C=C/C(C)=C/C(=O)O)c1cc(C(C)(C)C)cc2c1CCC2(C)C | 327 nM
46 | CCCCCCCCN(C/C=C/C(C)=C/C(=O)O)c1cc(C(C)(C)C)cc(C(C)(C)C)c1 | 126 nM

Other lines, results leading:

Row | Ki | SMILES
47 | 60 nM | CCCCN(C/C=C/C(C)=C/C(=O)O)c1cc(C(C)(C)C)cc2c1CCC2(C)C
48 | 161 nM | CCCN(C/C=C/C(C)=C/C(=O)O)c1cc2c(cc1C)C(C)(C)CCC2(C)C
49 | 72 nM | CCCN(C/C=C/C(C)=C/C(=O)O)c1ccc2c(c1)C(C)(C)CCC2(C)C
50 | 238 nM | CC(/C=C/CN(Cc1ccccc1)c1cc(C(C)(C)C)cc(C(C)(C)C)c1)=C\C(=O)O

target: T3, Retinoic acid receptor RXR-gamma; assay: Transactivation of RXRgamma in CV1 cells by cotransfection assay; assay type: functional, cell-based, CV-1; details: cv-1; method in brief: as §1

Row | SMILES | EC50
51 | CCCN(C/C=C/C(C)=C/C(=O)O)c1cc2c(cc1OC)C(C)(C)CCC2(C)C | Not Active
52 | CC(C)=CCN(C/C=C/C(C)=C/C(=O)O)c1cc(C(C)(C)C)cc2c1CCC2(C)C | Not Active
53 | CC(/C=C/C(=O)N(Cc1ccccc1)c1cc(C(C)(C)C)cc(C(C)(C)C)c1)=C\C(=O)O | Not Active
54 | CC(/C=C/CNc1cc(C(C)(C)C)cc(C(C)(C)C)c1)=C\C(=O)O | Not Active
55 | CC(/C=C/CN(Cc1ccccc1)c1cc(C(C)(C)C)cc(C(C)(C)C)c1)=C\C(=O)O | Not Active
56 | CC(/C=C/C(=O)Nc1cc(C(C)(C)C)cc(C(C)(C)C)c1)=C\C(=O)O | Not Active

same assay, conditions: read-out: EC50

Row | SMILES | EC50
57 | CCCCN(C/C=C/C(C)=C/C(=O)O)c1cc(C(C)(C)C)cc2c1CCC2(C)C | 50 nM
58 | CCCN(C/C=C/C(C)=C/C(=O)O)c1cc2c(cc1C)C(C)(C)CCC2(C)C | 223 nM
59 | CCCN(C/C=C/C(C)=C/C(=O)O)c1ccc2c(c1)C(C)(C)CCC2(C)C | 170 nM
60 | CCCCCCCCN(C/C=C/C(C)=C/C(=O)O)c1cc(C(C)(C)C)cc(C(C)(C)C)c1 | 35 nM

Source: ChEMBL document CHEMBL1146995, “Aza-retinoids as novel retinoid X receptor-specific agonists” (Bioorg Med Chem Lett, 2006)
